Experimental data reported in ChEMBL document CHEMBL1140921, “Discovery of novel Myc-Max heterodimer disruptors with a three-dimensional pharmacophore model” (J Med Chem, 2009).
Active and inactive are the calls of the source. No cut-off for these calls is given here.

Columns and labels:
[1] = Inhibition of 6-His tagged recombinant c-Myc353-437 gene binding to Max(S) protein assessed as disruption of heterodimer formation by circular dichroism assay
In short: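 Circular dichroism on equimolar c-Myc and Max (1.5 µM each), with helical content read as ellipticity at 222 nm. Compounds were screened at 200 µM (average of three independent trials), then titrated over a concentration range. The fitted Kcomp was multiplied by the independently determined c-Myc–Max dissociation constant to estimate affinity for c-Myc monomer. Triplicate.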

HL-60 = test: Cytotoxicity against human HL60 cells by MTS assay; type: functional, cell-based
In short: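 HL60 cell growth dose-response profiles; IC50 calculated from the profile on day 5 after compound addition.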

[2] = Cytotoxicity against rat c-Myc knockout KO-HMG cells overexpressing HMGA1b by MTS assay; type: cell-based

Row | SMILES | IC50 [1] | IC50 (HL-60) | further results
1 | O=C1NC(=S)S/C1=C\c1ccc(O)c(O)c1 | 23 µM |  | 
2 | O=C1NC(=S)S/C1=C\c1ccc(Cl)cc1 | 41 µM |  | 
3 | O=C1NC(=S)S/C1=C\c1ccc(O)cc1 |  |  | Activity [1]: inactive
4 | Cc1ccc(C)c(OCN2Cc3ccccc3C2C=O)c1 (stereo not drawn) |  | 15 µM | IC50 [2]: > 35 µM
5 | CCc1ccc(OCC(=O)Nc2ccc(C)cc2Br)cc1 |  | 23 µM | IC50 [2]: > 55 µM
6 | CN(C)c1ccc(/C=C2\SC(=S)NC2=O)cc1 |  |  | Activity [1]: inactive

More lines, main results first:

Row | IC50 [1] | SMILES | IC50 (HL-60) | further results
7 | 38 µM | CC(C)c1ccc(/C=C2\SC(=S)NC2=O)cc1 |  | 
8 | 10 µM | CCCCOC(=O)CCN1C(=O)/C(=C/c2ccc(CC)cc2)SC1=S |  | 
9 | 49 µM | CCc1ccc(/C=C2\SC(=S)NC2=O)cc1 | 35 µM | 
10 | 4.6 µM | CCCN1C(=O)/C(=C/c2ccc(CC)cc2)SC1=S |  | 
